According to ChEMBL document CHEMBL1949637, “Anticancer effects of the metabolic products of the resveratrol analogue, DMU-212: structural requirements for potency” (Eur J Med Chem, 2011):
Active and inactive are the calls of the source. The calls are words filed in the database; no cut-off is given here.

How the values were obtained:
Assay type in all cases: functional, cell-based
[1] = test system: MCF7; assay: Cell cycle arrest in human MCF7 cells assessed as accumulation at G2/M phase at 10 uM after 24 hrs using propidium iodide staining by flow cytometry
Outline: (§1)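 Cells cultured in T75 flasks, serum-starved 24 h, then exposed to 10 μM for 24 h. Trypsinised, washed in PBS and fixed in 70% ethanol for at least 2 h. Stained with propidium iodide 50 μg/mL containing RNase A 100 μg/mL. DNA content read by flow cytometry on at least 10,000 events. Percentage of cells in each phase recorded.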

[2] = test system: HepG2; assay: Cell cycle arrest in human HepG2 cells assessed as accumulation at G2/M phase at 10 uM after 24 hrs using propidium iodide staining by flow cytometry; outline: as §1
[3] = test system: MCF7; assay: Cell cycle arrest in human MCF7 cells assessed as accumulation at G1 phase at 10 uM after 24 hrs using propidium iodide staining by flow cytometry; outline: as §1
[4] = test system: HepG2; assay: Cell cycle arrest in human HepG2 cells assessed as accumulation at G1 phase at 10 uM after 24 hrs using propidium iodide staining by flow cytometry; outline: as §1
[5] = test system: MCF7; assay: Cell cycle arrest in human MCF7 cells assessed as accumulation at S phase at 10 uM after 24 hrs using propidium iodide staining by flow cytometry; outline: as §1
[6] = test system: HepG2; assay: Cell cycle arrest in human HepG2 cells assessed as accumulation at S phase at 10 uM after 24 hrs using propidium iodide staining by flow cytometry; outline: as §1
[7] = test system: HeLa; assay: Cell cycle arrest in human HeLa cells assessed as accumulation at G2/M phase at 10 uM after 24 hrs using propidium iodide staining by flow cytometry; outline: as §1
[8] = test system: HeLa; assay: Cytotoxicity against human HeLa cells after 96 hrs by MTT assay
Outline: (§2)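 Cells plated in 96-well plates and allowed 24 h growth. Medium was replaced with serial dilutions, 0.079–20 μM, for 96 h. Viability read spectrophotometrically by MTT reduction. IC₅₀ values taken from at least 3 experiments. MCF-7 cells were kept in RPMI-1640 and HepG2/HeLa in DMEM, each with 10% heat-inactivated FCS.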

[9] = test system: MCF7; assay: Induction of apoptosis in human MCF7 cells assessed as nuclear fragmentation at 30 uM after 24 hrs using DAPI staining by immunofluorescence method
Outline: (§3)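 MCF-7 cells grown on coverslips (8 × 10⁴ cells/well) and treated 24 h at 10 or 30 μM. Fixed, permeabilised and processed as for β-tubulin immunostaining. DAPI working solution applied at 1:100 for 5 min. Fragmented nuclei scored by fluorescence microscopy.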

[10] = test system: MCF7; assay: Induction of apoptosis in human MCF7 cells assessed as nuclear fragmentation at 10 uM after 24 hrs using DAPI staining by immunofluorescence method; outline: as §3
[11] = test system: MCF7; assay: Antimitotic activity in human MCF7 cells assessed as effect on beta-tubulin distribution at 10 uM after 24 hrs by immunofluorescence staining
Outline: (§4)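 MCF-7 cells seeded on coverslips in 24-well plates, 8 × 10⁴ cells/well, exposed to 10 or 30 μM for 24 or 48 h. Fixed, permeabilised, then stained 1 h at room temperature with anti-β-tubulin (1:200 in PBS/1% FBS). Secondary was AlexaFluor-conjugated anti-mouse IgG (1:500), 1 h in the dark. Read by fluorescence microscopy.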

[12] = test system: MCF7; assay: Antimitotic activity in human MCF7 cells assessed as decrease in localization of beta-tubulin expression around cell nucleus at 30 uM after 24 hrs by immunofluorescence staining; outline: as §4
[13] = test system: MCF7; assay: Antimitotic activity in human MCF7 cells assessed as decrease in localization of beta-tubulin expression around cell nucleus at 30 uM after 48 hrs by immunofluorescence staining; outline: as §4
[14] = test system: MCF7; assay: Downregulation of beta-tubulin expression in human MCF7 cells at >30 uM after 24 hrs by Western blot analysis
Outline: (§5)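 MCF-7 or HepG2 cells seeded at 3 × 10⁵ cells/mL in 6-well plates and treated 24 h at 37 °C with 0, 30, 40 or 50 μM. Lysed in buffer with protease inhibitors and 1 mM DTT, then sonicated. Lysates run on SDS-PAGE (10% resolving gel), wet-blotted to PVDF and probed overnight at 4 °C. Antibodies were anti-β-tubulin 1:400, p53 1:200, cyclin D1 1:200; β-actin 1:400 served as loading reference. Detection by ECL.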

[15] = test system: HepG2; assay: Downregulation of beta-tubulin expression in human HepG2 cells at >30 uM after 24 hrs by Western blot analysis; outline: as §5
[16] = test system: MCF7; assay: Downregulation of cyclin D1 expression in human MCF7 cells after 24 hrs by Western blot analysis; outline: as §5
[17] = test system: HepG2; assay: Downregulation of cyclin D1 expression in human HepG2 cells after 24 hrs by Western blot analysis; outline: as §5
[18] = test system: MCF7; assay: Upregulation of p53 protein expression in human MCF7 cells after 24 hrs by Western blot analysis; outline: as §5
[19] = test system: HepG2; assay: Upregulation of p53 protein expression in human HepG2 cells after 24 hrs by Western blot analysis; outline: as §5
[20] = test system: HepG2; assay: Induction of apoptosis in human HepG2 cells assessed as upregulation of Bax mRNA level after 24 hrs by RT-PCR analysis
[21] = test system: MCF7; assay: Induction of apoptosis in human MCF7 cells assessed as upregulation of Bax mRNA level after 24 hrs by RT-PCR analysis
[22] = test system: MCF7; assay: Induction of apoptosis in human MCF7 cells assessed as down-regulation of Bcl-xL mRNA level after 24 hrs by RT-PCR analysis
[23] = test system: HepG2; assay: Induction of apoptosis in human HepG2 cells assessed as effect on Bcl-xL mRNA level after 24 hrs by RT-PCR analysis
[24] = test system: HepG2; assay: Induction of apoptosis in human HepG2 cells assessed as increase of ratio of Bax to Bcl-xL mRNA level at 20 to 40 uM after 24 hrs by RT-PCR analysis
[25] = test system: MCF7; assay: Induction of apoptosis in human MCF7 cells assessed as increase of ratio of Bax to Bcl-xL mRNA level at 30 to 40 uM after 24 hrs by RT-PCR analysis
[26] = test system: MCF7; assay: Cytotoxicity against human MCF7 cells up to 20 uM after 96 hrs by MTT assay
[27] = test system: HepG2; assay: Cytotoxicity against human HepG2 cells up to 20 uM after 96 hrs by MTT assay
[28] = test system: MCF7; assay: Cytotoxicity against human MCF7 cells after 96 hrs by MTT assay; conditions: MCF7, 96 h; outline: as §2
[29] = test system: HepG2; assay: Cytotoxicity against human HepG2 cells after 96 hrs by MTT assay; conditions: HepG2, 96 h; outline: as §2

## COc1ccc(/C=C/c2cc(OC)c(OC)c(OC)c2)cc1O
[1]
  Activity: Active
[2]
  Activity: Active
[3]
  Activity: Active
[4]
  Activity: Active
[5]
  Activity: Active
[6]
  Activity: Active
[7]
  Activity: Active
[8]
  Activity: Active
[9]
  Activity: Active
[10]
  Activity: inactive
[11]
  Activity: inactive
[12]
  Activity: Active
[13]
  Activity: Active
[14]
  Activity: Active
[15]
  Activity: Active
[16]
  Activity: Dose-dependent effect
[17]
  Activity: Dose-dependent effect
[18]
  Activity: Dose-dependent effect
[19]
  Activity: Dose-dependent effect
[20]
  Activity: Dose-dependent effect
[21]
  Activity: Dose-dependent effect
[22]
  Activity: Active
[23]
  Activity: inactive
[24]
  Activity: Active
[25]
  Activity: Active
[26]
  Activity: Active
[27]
  Activity: Active

## COc1cc(/C=C/c2ccc(O)cc2)cc(OC)c1OC
[26]
  Activity: inactive
[27]
  Activity: inactive

## COc1ccc(/C=C/c2cc(OC)c(O)c(OC)c2)cc1
[26]
  Activity: inactive
[27]
  Activity: inactive

## COc1ccc(/C=C/c2cc(OC)c(OC)c(OC)c2)cc1
[28]
  IC50: 300 nM
[29]
  IC50: 300 nM
[1]
  Activity: Active
[2]
  Activity: Active
[3]
  Activity: Active
[4]
  Activity: Active
[5]
  Activity: Active
[6]
  Activity: Active
[7]
  Activity: Active
[8]
  Activity: Active
[9]
  Activity: Active
[10]
  Activity: inactive
[11]
  Activity: inactive
[12]
  Activity: Active
[13]
  Activity: Active
[14]
  Activity: Active
[15]
  Activity: Active
[16]
  Activity: Dose-dependent effect
[17]
  Activity: Dose-dependent effect
[18]
  Activity: Dose-dependent effect
[19]
  Activity: Dose-dependent effect

## COc1ccc(/C=C/c2cc(O)c(OC)c(OC)c2)cc1
[26]
  Activity: inactive
[27]
  Activity: inactive
